Data set [1] relates to NCI-H1417. Briefly: Cytotoxicity against human NCI-H1417 cells assessed as growth inhibition after 4 days by WST assay. The class given is functional, cell-based. The note with it: NCI-H1417, 96 h. The gist of the method: (§1)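 Human small-cell lung cancer line from ATCC, kept in RPMI-1640 with 10% FBS. Cells were exposed to serial compound concentrations for 4 days. WST-8 dye was then added for a further 1–2 h and absorbance read at 450 nm. IC50 was derived from absorbance of treated versus untreated cells. At least three independent experiments per cell line; standard deviation reported.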

In data set [2] the test system is NCI-H187. Briefly: Cytotoxicity against human NCI-H187 cells assessed as growth inhibition after 4 days by WST assay. It is filed as functional, cell-based. The note with it: NCI-H187, 96 h. The gist of the method:
as §1

For data set [3], the system named is NCI-H1963. In words: Cytotoxicity against human NCI-H1963 cells assessed as growth inhibition after 4 days by WST assay. It is filed as functional, cell-based. The note with it: NCI-H1963, 96 h. The gist of the method:
as §1

The subject of data set [4] is NCI-H146. Briefly: Antitumor activity against human NCI-H146 cells xenografted in SCID mouse assessed as tumor regression at 15 mg/kg, iv administered 5 days per week for 2 weeks. The class given is functional, organism-based. Set-up: dose 15 mg/kg. The gist of the method: (§2)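 H146 cells (5×10^6, with Matrigel) implanted subcutaneously on the dorsal side of SCID mice, one tumor per mouse. Mice with tumors of 100–150 mm³ were randomized into groups of 8, mean volume 126 mm³. Vehicle or compound given intravenously at 15 mg/kg, daily, 5 days/week for 2 weeks. Tumor volume was followed over time.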
In general terms: Xenograft models place foreign cells or tissue in a host animal.

Data set [5] relates to Mus musculus. Briefly: Toxicity in SCID mouse 15 mg/kg, iv administered 5 days per week for 2 weeks. The class given is organism-based. Set-up: dose 15 mg/kg, route intravenous. As to conditions: in vivo. The gist of the method: (§3)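 Tolerability run in non-tumor-bearing SCID mice. Compound given intravenously at 15 or 25 mg/kg, daily, 5 days a week for 2 weeks. Weight loss and other signs of toxicity were followed during and after treatment, and the maximum tolerated dose was set from weight loss.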

Data set [6] can be described thus: Toxicity in iv dosed SCID mouse assessed as weight loss administered 5 days per week for 2 weeks. The class given is organism-based. As to conditions: in vivo. The gist of the method:
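Maximum tolerated dose study in SCID mice. Compound was given intravenously at 15 or 25 mg/kg, daily, 5 days a week for 2 weeks. Body weight loss and other signs of toxicity were monitored during and after treatment.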

The test system of data set [7] is Mus musculus. Briefly: Toxicity in SCID mouse assessed as weight loss at 25 mg/kg, iv administered 5 days per week for 2 weeks relative to control. The class given is organism-based. Further details: dose 25 mg/kg, route intravenous. As to conditions: in vivo. The gist of the method: as §3
Data set [8] deals with Mus musculus. Briefly: Toxicity in SCID mouse assessed as weight loss at 15 mg/kg, iv administered 5 days per week for 2 weeks relative to control. As to conditions: in vivo. The class given is organism-based. Further details: dose 15 mg/kg, route intravenous. The method, boiled down: as §3
Data set [9] has as its target Induced myeloid leukemia cell differentiation protein Mcl-1 (Homo sapiens, UniProt Q07820). Briefly: Binding affinity to MCL1 (unknown origin) after 2 hrs by fluorescence polarization assay. The gist of the method: (§4)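 Competitive FP binding assay. Preformed protein/fluorescent probe complexes were used at 1.5/1 nM for Bcl-2, 10/2 nM for Bcl-xL and 20/2 nM for Mcl-1. These were mixed with serially diluted inhibitor and shaken gently for 2 h at room temperature before millipolarization was read. IC50 came from nonlinear regression, and Ki was calculated from IC50.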

Data set [10] can be described thus: Cytotoxicity against human NCI-H146 cells assessed as growth inhibition after 4 days by WST assay. It is filed as functional, cell-based. As to conditions: NCI-H146, 96 h.
Data set [11] addresses Bcl-2-like protein 1 (Homo sapiens, UniProt Q07817). In words: Binding affinity to BCL-XL (unknown origin) after 2 hrs by fluorescence polarization assay. The gist of the method:
as §4
(In fluorescence polarisation assays a small probe gives low polarisation when free and higher when bound to something large.)

Data set [12] has as its target Apoptosis regulator Bcl-2 (Homo sapiens, UniProt P10415). In words: Binding affinity to BCL2 (unknown origin) after 2 hrs by fluorescence polarization assay. The gist of the method:
as §4

Data set [13] relates to NCI-H146. Briefly: Induction of apoptosis in human NCI-H146 cells xenografted in SCID mouse assessed as increase in PARP cleavage at 15 mg/kg, iv after 3 to 6 hrs by Western blotting analysis. It is filed as functional, organism-based. Further details: dose 15 mg/kg. The gist of the method:
(§5)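 SCID mice bearing subcutaneous H146 xenografts of about 100 mm³ got a single intravenous dose of 15 mg/kg or vehicle. Tumors were harvested at 3, 6 or 24 h. Western blot then measured total and cleaved PARP and caspase-3.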

Data set [14] deals with NCI-H146. Briefly: Induction of apoptosis in human NCI-H146 cells xenografted in SCID mouse assessed as increase in caspase-3 cleavage at 15 mg/kg, iv after 3 to 6 hrs by Western blotting analysis. Set-up: dose 15 mg/kg. The class given is functional, organism-based. The gist of the method: as §5
Data set [15] concerns Mus musculus. Briefly: Toxicity in SCID mouse xenografted with human NCI-H146 cells assessed as weight loss at 15 mg/kg, iv administered 5 days per week for 2 weeks. It is filed as organism-based. Further details: dose 15 mg/kg, route intravenous. The note with it: in vivo. The gist of the method: (§6)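 SCID mice carried subcutaneous H146 xenografts, 8 per group, starting mean tumor volume 126 mm³. Dosing was intravenous at 15 mg/kg, daily, 5 days/week for 2 weeks. Body weight and other signs of toxicity were monitored during and after treatment.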

Data set [16] concerns Mus musculus. Briefly: Toxicity in SCID mouse xenografted with human NCI-H146 cells 15 mg/kg, iv administered 5 days per week for 2 weeks. Set-up: dose 15 mg/kg, route intravenous. As to conditions: in vivo. It is filed as organism-based. The gist of the method:
as §6

Data set [17] in a line: Antitumor activity against human NCI-H146 cells xenografted in SCID mouse assessed as tumor volume at 15 mg/kg, iv administered 5 days per week for 2 weeks measured on day 117 (reference value: 130 mm'3). The class given is functional. The gist of the method: as §2
Data set [18] relates to NCI-H146. Briefly: Antitumor activity against human NCI-H146 cells xenografted in SCID mouse assessed as tumor regression at 15 mg/kg, iv administered 5 days per week for 2 weeks measured on day 62. The class given is functional, organism-based. Set-up: dose 15 mg/kg. The method, boiled down: as §2

Activity calls are given as the source filed them. The rule behind the calls is not given here.

Apoptosis regulator Bcl-2, sequence (P10415 whole entry): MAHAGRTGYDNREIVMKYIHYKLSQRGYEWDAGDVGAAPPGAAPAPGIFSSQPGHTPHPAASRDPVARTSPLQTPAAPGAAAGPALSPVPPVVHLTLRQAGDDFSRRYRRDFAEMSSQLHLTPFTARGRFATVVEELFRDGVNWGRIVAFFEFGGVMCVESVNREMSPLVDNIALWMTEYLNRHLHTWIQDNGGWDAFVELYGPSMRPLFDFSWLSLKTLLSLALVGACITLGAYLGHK
Bcl-2-like protein 1, sequence (Q07817 whole entry): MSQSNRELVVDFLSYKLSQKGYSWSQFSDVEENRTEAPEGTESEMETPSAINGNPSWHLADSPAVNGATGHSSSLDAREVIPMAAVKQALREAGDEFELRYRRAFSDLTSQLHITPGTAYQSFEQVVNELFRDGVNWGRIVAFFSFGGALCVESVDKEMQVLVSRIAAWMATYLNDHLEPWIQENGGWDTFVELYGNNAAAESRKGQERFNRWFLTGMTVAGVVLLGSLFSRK
Induced myeloid leukemia cell differentiation protein Mcl-1, sequence (Q07820 whole entry): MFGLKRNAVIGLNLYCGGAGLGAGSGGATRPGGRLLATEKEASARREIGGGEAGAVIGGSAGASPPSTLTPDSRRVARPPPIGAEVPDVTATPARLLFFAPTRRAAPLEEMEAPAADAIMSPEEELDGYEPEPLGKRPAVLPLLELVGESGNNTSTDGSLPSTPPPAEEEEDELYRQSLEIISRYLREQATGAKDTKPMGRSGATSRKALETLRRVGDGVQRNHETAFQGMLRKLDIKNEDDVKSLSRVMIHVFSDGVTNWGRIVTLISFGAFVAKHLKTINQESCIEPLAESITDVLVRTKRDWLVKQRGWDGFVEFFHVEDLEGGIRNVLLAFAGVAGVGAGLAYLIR

Regarding `CC1(C)CCC(c2ccc(Cl)cc2)=C(CN2CCN(c3ccc(C(=O)NS(=O)(=O)c4ccc(N[C@H](CCN5CCOCC5)CSc5ccccc5)c(S(=O)(=O)C(F)(F)F)c4)cc3)CC2)C1` [NAVITOCLAX], the IC50 in data set [1] turned out to be 54.2 nM; in [2], 38.4 nM; in data set [3] it was 26.6 nM.

`CCn1c(C)c(C(=O)NS(C)(=O)=O)c(-c2cccc(N3CCN(c4ccc(NS(=O)(=O)c5ccc(N[C@H](CCN(C)C)CSc6ccccc6)c([N+](=O)[O-])c5)cc4)CC3)c2)c1-c1ccc(Cl)cc1`: the IC50 is 11.1 nM in [1]; 7.9 nM in data set [2]; greater than 2000 nM in data set [9]; 4.8 nM in data set [10]; 7 nM in data set [11]; 1.8 nM in data set [12]. Also, the IC50 in [3] was found to be 8.2 nM. The result in data set [4], in [13] and in data set [14] was Active. The Activity result is recorded as “Non-toxic” in data set [5], 10% in data set [7] and less than 5% in data set [8]. The MTD at 2 weeks in [6] was found to be 15 mg/kg.

`CN(C)CC[C@H](CSc1ccccc1)Nc1ccc(S(=O)(=O)NC(=O)c2ccc(N3CCN(Cc4ccccc4-c4ccc(Cl)cc4)CC3)cc2)cc1[N+](=O)[O-]` [ABT 737]: the figures for the IC50 in data set [1], in [2] and in data set [3] were 173 nM, 138 nM and 54 nM, respectively.

Regarding `Cc1c(C(=O)NS(C)(=O)=O)c(-c2cccc(N3CCN(c4ccc(NS(=O)(=O)c5ccc(N[C@H](CCN(C)C)CSc6ccccc6)c([N+](=O)[O-])c5)cc4)CC3)c2)c(-c2ccc(Cl)cc2)n1C(C)C`, the IC50 is 2.3 nM in data set [1]; 1.4 nM in data set [2]; greater than 2000 nM in data set [9]; 1.3 nM in [10]; 6.9 nM in [11]; 1.8 nM in data set [12]. Moreover, the IC50 in [3] worked out at 1 nM. Moreover, the result in data set [4], in data set [18], in data set [13] and in data set [14] was Active. Further, the Activity entry is “Non-toxic” in [15]; “Non-toxic” in data set [16]; “Non-toxic” in [5]; 47 mm3 in data set [17]; 10% in [7]; less than 5% in data set [8]. Also, the MTD at 2 weeks in data set [6] stood at 15 mg/kg. Also, the Ki in data set [11] and in [12] was less than 1 nM each time.

The IC50 is the point on the concentration scale where inhibition reaches its midpoint. The term Ki denotes a measure of affinity in units of concentration, obtained from inhibition or displacement.
